From ChEMBL document CHEMBL2384910, “Lead optimization of 5-amino-6-(2,2-dimethyl-5-oxo-4-phenylpiperazin-1-yl)-4-hydroxyhexanamides to reduce a cardiac safety issue: discovery of DS-8108b, an orally active renin inhibitor” (Bioorg Med Chem, 2013)
Positions count from the first letter of the chain named. Calls of active or inactive are those of the source. The rule behind the calls is not given here.

Key:
Renin [1] = biological target: T1, Renin (Macaca fascicularis, UniProt Q6DLS0); assay: Inhibition of renin in cynomolgus monkey plasma after 1 hr by RIA
T1 sequence (Q6DLS0 whole entry): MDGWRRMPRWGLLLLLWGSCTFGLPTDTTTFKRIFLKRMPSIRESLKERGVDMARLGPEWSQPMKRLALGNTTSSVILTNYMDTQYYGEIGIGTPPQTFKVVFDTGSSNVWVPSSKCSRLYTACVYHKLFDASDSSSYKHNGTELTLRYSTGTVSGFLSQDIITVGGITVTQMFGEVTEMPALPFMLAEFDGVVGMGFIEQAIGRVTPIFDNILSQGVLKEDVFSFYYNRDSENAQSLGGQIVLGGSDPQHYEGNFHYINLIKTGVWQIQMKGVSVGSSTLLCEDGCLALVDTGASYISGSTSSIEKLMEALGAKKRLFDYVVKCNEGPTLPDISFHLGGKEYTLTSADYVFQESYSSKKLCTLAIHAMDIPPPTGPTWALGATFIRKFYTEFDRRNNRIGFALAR
Outline: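 Pooled mixed-gender EDTA cynomolgus monkey plasma with pH adjusting solution and Inhibitor A, compound in 1% DMSO final, incubated 1 h at 37 °C. Angiotensin I by competitive RIA; uninhibited and 4 °C controls define % inhibition; IC50 from four-parameter fit; ratio is compound IC50 over aliskiren IC50 in same plasma batch; ≥2 replicates.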

Heart [2] = assay: Cardiotoxicity in anesthetized New Zealand White rabbit heart assessed as prolongation of […] at 10 uM after 20 mins relative to baseline; type: toxicity, tissue-based, Oryctolagus cuniculus
Outline: (§1)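 Isolated Langendorff-perfused hearts from female NZW rabbits anesthetized with thiopental 30 mg/kg iv; heart excised into chilled Krebs-Henseleit solution. After parameters stabilized, compound perfused at 10, 30 and 100 µM for 20 min; ECG changes expressed as % change from baseline.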

Heart [3] = assay: Cardiotoxicity in anesthetized New Zealand White rabbit heart assessed as prolongation of QRS width at 10 uM after 20 mins relative to baseline; type: toxicity, tissue-based, Oryctolagus cuniculus; outline: as §1
Heart [4] = assay: Cardiotoxicity in anesthetized New Zealand White rabbit heart assessed as prolongation of QTc interval at 10 uM after 20 mins relative to baseline; type: toxicity, tissue-based, Oryctolagus cuniculus; outline: as §1
Heart [5] = assay: Cardiotoxicity in anesthetized New Zealand White rabbit heart assessed as prolongation of heart rate at 10 uM after 20 mins relative to baseline; type: toxicity, tissue-based, Oryctolagus cuniculus; outline: as §1
Heart [6] = assay: Cardiotoxicity in anesthetized New Zealand White rabbit heart assessed as ventricular tachycardia and ventricular fibrillation at 30 uM after 20 mins; type: toxicity, tissue-based, Oryctolagus cuniculus; outline: as §1
[7] = biological target: T2, Renin (Macaca fascicularis) (UniProt Q6DLS0); assay: Ratio of compound IC50 to aliskiren IC50 for renin in cynomolgus monkey plasma
T2 sequence (whole entry): T1 sequence (Q6DLS0 whole entry)

Renin [8] = biological target: T3, Renin (Homo sapiens, UniProt P00797); assay: Inhibition of human recombinant renin using Arg-Glu(EDANS)-Ile-His-Pro-Phe-His-Leu-Val-Ile-His-Thr-Lys (DABCYL)-Arg as substrate incubated for 10 mins prior to substrate addition measured after 90 mins by fluorescence assay
T3 sequence (P00797 whole entry): T1 sequence (Q6DLS0 whole entry) with A68T, L214I, A235S
Outline: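 Trypsin-activated recombinant human renin in 50 mM Tris-HCl pH 7.9, 100 mM NaCl, preincubated with compound 10 min at room temperature; FRET substrate Arg-Glu(EDANS)…Lys(DABCYL)-Arg added, 90 min at 37 °C.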

Rattus norvegicus [9] = assay: Cardiotoxicity in Sprague-Dawley rat electrophysiology model assessed as QRS complex abnormalities at 10 mg/kg, iv by ECG analysis; type: toxicity, organism-based; parameters: dose 10 mg/kg, route intravenous; details: in vivo
Outline: (§2)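 Male Sprague-Dawley rats anesthetized with inactin 100 mg/kg ip; surface lead II ECG recorded continuously. Compounds given as iv bolus via right jugular vein catheter after stabilization; QRS complex abnormality scored as no, moderate or severe change; n = 2 at 10 mg/kg.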

[10] = AUC (0 to 24 hrs) in cynomolgus monkey at 3 mg/kg, po by HPLC-MS/MS analysis; type: ADME, organism-based, Macaca fascicularis; parameters: time < 24 hr, dose 3 mg/kg, route oral; details: plasma
Outline: (§3)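 Blood sampled over 24 h, at least 7 time points; plasma levels by HPLC-MS/MS; parameters from non-compartmental analysis of concentration-time curves.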

[11] = Cmax in cynomolgus monkey at 3 mg/kg, po by HPLC-MS/MS analysis; type: ADME, organism-based, Macaca fascicularis; parameters: dose 3 mg/kg, route oral; details: in vivo; outline: as §3
Rattus norvegicus [12] = assay: Cardiotoxicity in iv bolus dosed Sprague-Dawley rat electrophysiology model assessed as QRS complex abnormalities; type: toxicity, organism-based; details: in vivo; outline: as §2
[13] = Half life in cynomolgus monkey at 3 mg/kg, po by HPLC-MS/MS analysis; type: ADME, organism-based, Macaca fascicularis; parameters: dose 3 mg/kg, route oral; details: in vivo; outline: as §3
Cynomolgus monkey [14] = assay: Cardiotoxicity in telemetered cynomolgus monkey assessed as ventricular tachycardia at 50 mg/kg, po; type: toxicity, organism-based, Macaca fascicularis, Cardiac ventricle; parameters: dose 50 mg/kg, route oral; details: in vivo
Rattus norvegicus [15] = assay: Toxicity in Sprague-Dawley rat electrophysiology model assessed as mortality at 3 to 10 mg/kg, iv; type: organism-based; parameters: dose 3-10 mg/kg, route intravenous; details: in vivo
[16] = Clearance in cynomolgus monkey at 1 mg/kg, iv by HPLC-MS/MS analysis; type: ADME, organism-based, Macaca fascicularis; parameters: dose 1 mg/kg, route intravenous; details: in vivo
Cynomolgus monkey [17] = assay: Cardiotoxicity in telemetered cynomolgus monkey assessed as ventricular fibrillation at 50 mg/kg, po; type: toxicity, organism-based, Macaca fascicularis, Cardiac ventricle; parameters: dose 50 mg/kg, route oral; details: in vivo
Cynomolgus monkey [18] = assay: Inhibition of renin in furosemide pretreated cynomolgus monkey plasma at 3 mg/kg, po; type: functional, organism-based; parameters: dose 3 mg/kg; details: Macaca fascicularis
Outline: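 Cynomolgus monkeys pretreated with furosemide given single oral dose 1, 3 or 10 mg/kg or vehicle 1% methylcellulose. Venous blood into EDTA-2Na tubes at 1, 2, 4, 8, 24 h, chilled, centrifuged cold, plasma frozen; plasma renin activity by radioimmunoassay.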

Cynomolgus monkey [19] = assay: Inhibition of renin in furosemide pretreated cynomolgus monkey assessed as reduction in mean arterial blood pressure at 3 mg/kg, po; type: functional, organism-based; parameters: dose 3 mg/kg; details: Macaca fascicularis
Outline: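 Conscious freely moving telemetered cynomolgus monkeys (n = 6), furosemide 5 mg/kg/day im for 3 days before dosing; fasted from morning, fed ≥8 h post-dose. Oral 1, 3, 10 mg/kg or 1% methylcellulose, crossover design; arterial pressure recorded from −3 to 24 h; hourly mean MAP; mean ± SEM.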

Rattus norvegicus [20] = organism: Rattus norvegicus; assay: Displacement of [3H]batrachotoxin from sodium channel (site 2) in Wistar rat brain at 10 uM relative to control; type: tissue-based
Outline: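 Rat brain membranes in modified Tris–HCl buffer, pH 7.4, incubated 1 h at 37 °C with 5 nM [3H]batrachotoxin plus test compound. Nonspecific binding defined with excess veratridine. Binding affinity is expressed as percent inhibition relative to vehicle control.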

[21] = Volume of distribution at steady state in cynomolgus monkey at 1 mg/kg, iv by HPLC-MS/MS analysis; type: ADME, organism-based, Macaca fascicularis; parameters: dose 1 mg/kg, route intravenous; details: in vivo, read-out: Vdss
[22] = Oral bioavailability in cynomolgus monkey at 3 mg/kg by HPLC-MS/MS analysis; type: ADME, organism-based, Macaca fascicularis; details: in vivo; outline: as §3
Heart [23] = assay: Cardiotoxicity in anesthetized New Zealand White rabbit heart assessed as prolongation of […] at 30 uM after 20 mins relative to baseline; type: toxicity, tissue-based, Oryctolagus cuniculus; outline: as §1
Heart [24] = assay: Cardiotoxicity in anesthetized New Zealand White rabbit heart assessed as prolongation of heart rate at 30 uM after 20 mins relative to baseline; type: toxicity, tissue-based, Oryctolagus cuniculus; outline: as §1
Heart [25] = assay: Cardiotoxicity in anesthetized New Zealand White rabbit heart assessed as prolongation of QTc interval at 30 uM after 20 mins relative to baseline; type: toxicity, tissue-based, Oryctolagus cuniculus; outline: as §1
Heart [26] = assay: Cardiotoxicity in anesthetized New Zealand White rabbit heart assessed as prolongation of QRS width at 30 uM after 20 mins relative to baseline; type: toxicity, tissue-based, Oryctolagus cuniculus; outline: as §1
Rattus norvegicus [27] = assay: Cardiotoxicity in Sprague-Dawley rat electrophysiology model assessed as QRS complex abnormalities at 10 mg/kg, iv; type: toxicity, organism-based; parameters: dose 10 mg/kg, route intravenous; details: in vivo; outline: as §2

Row | Compound | IC50 (Renin [1]) [nM] | Ratio IC50 [7] | IC50 (Renin [8]) [nM] | Activity (Rattus norvegicus [9]) | also measured
1 | CC(C)[C@H](C[C@H](O)[C@@H](N)CN1CC(=O)N(c2ccccc2Cl)CC1(C)C)C(=O)Nc1ccc(F)cn1.O=C(O)/C=C/C(=O)O | 3.4 | 0.5 | 0.9 | Toxic | Activity (Heart [2]): 64.1%; Activity (Heart [3]): 74.7%; Activity (Heart [4]): 13.5%; Activity (Heart [5]): -3.7%; Activity (Heart [6]): Toxic
2 | CC[C@H](C[C@H](O)[C@@H](N)CN1CC(=O)N(c2ccccc2Cl)CC1(C)C)C(=O)NC1C2CC3CC1CC(C(N)=O)(C3)C2.O=C(O)/C=C/C(=O)O (stereo partly drawn) | 1.2 | 0.5 | 1.3 |  | AUC(0-t) at 24 h [10]: 90 ng·h/mL; Cmax [11]: 19 ng/mL
3 | CC(C)[C@H](C[C@H](O)[C@@H](N)CN1CC(=O)N(c2ccccc2Cl)CC1(C)C)C(=O)NCC(C)(C)C.O=C(O)/C=C/C(=O)O | 3 | 0.5 | 1 | Toxic | Activity (Rattus norvegicus [12]): Dose-dependent effect; half-life [13]: 15.3 h; Activity (Cynomolgus monkey [14]): Toxic; Activity (Heart [2]): 68.9%; Activity (Heart [3]): 15.6%; Activity (Heart [4]): -1.5%; Activity (Heart [5]): -4.6%; AUC(0-t) at 24 h [10]: 460 ng·h/mL; Cmax [11]: 111 ng/mL; Activity (Rattus norvegicus [15]): Toxic; clearance [16]: 28.4 mL/min/kg; Activity (Heart [6]): Toxic; Activity (Cynomolgus monkey [17]): Toxic; inhibition (Cynomolgus monkey [18]): Active; inhibition (Cynomolgus monkey [19]): Active; Activity (Rattus norvegicus [20]): 87%; Vd [21]: 23.5 L/kg; bioavailability [22]: 26.4%
4 | CC[C@H](C[C@H](O)[C@@H](N)CN1CC(=O)N(c2ccccc2Cl)CC1(C)C)C(=O)NCC(C)(C)CO.O=C(O)/C=C/C(=O)O | 5.2 | 0.8 | 1.6 | Non-toxic | Activity (Heart [2]): -7.8%; Activity (Heart [3]): 3.8%; Activity (Heart [4]): -2.1%; Activity (Heart [5]): -3.5%; Activity (Heart [23]): 3.4%; Activity (Heart [24]): -4.3%; Activity (Heart [25]): -5.4%; Activity (Heart [26]): 1.7%
5 | CC[C@H](C[C@H](O)[C@@H](N)CN1CC(=O)N(c2ccccc2Cl)CC1(C)C)C(=O)NCC1(CO)CCCC1.O=C(O)/C=C/C(=O)O | 3 | 0.7 | 1.1 | Toxic | 
6 | CC[C@H](C[C@H](O)[C@@H](N)CN1CC(=O)N(c2ccccc2Cl)CC1(C)C)C(=O)NCC1(CO)CCCCC1.O=C(O)/C=C/C(=O)O | 3.4 | 0.6 | 1.1 | Toxic | 
7 | CC(C)[C@H](C[C@H](O)[C@@H](N)CN1CC(=O)N(c2ccccc2Cl)CC1(C)C)C(=O)Nc1ccc(F)cc1.O=C(O)/C=C/C(=O)O | 7.2 | 1.2 | 1.4 | Toxic | 
8 | CC(C)[C@H](C[C@H](O)[C@@H](N)CN1CC(=O)N(c2ccccc2Cl)CC1(C)C)C(=O)NCC(C)(C)O.O=C(O)/C=C/C(=O)O | 15 | 1.9 | 2.4 | Non-toxic | 
9 | CC[C@H](C[C@H](O)[C@@H](N)CN1CC(=O)N(c2ccccc2Cl)CC1(C)C)C(=O)NCC(CC)(CC)CO.O=C(O)/C=C/C(=O)O | 3 | 0.8 | 1 | Toxic | 
10 | CC(C)[C@H](C[C@H](O)[C@@H](N)CN1CC(=O)N(c2ccccc2Cl)CC1(C)C)C(=O)N[C@H]1C2CC3CC1C[C@](O)(C3)C2.O=C(O)/C=C/C(=O)O | 2.2 | 0.9 | 1.3 | Non-toxic | 
11 | CCN(CC)CC(=O)Nc1c(C)cccc1C [LIDOCAINE] |  |  |  |  | Activity (Rattus norvegicus [27]): Toxic
12 | CC(C)[C@H](C[C@H](O)[C@@H](N)CN1CC(=O)N(c2ccccc2Cl)CC1(C)C)C(=O)NCC(C)(C)CO.O=C(O)/C=C/C(=O)O | 9.6 | 0.8 | 1.7 | Toxic | 
13 | CN1CC(=O)N(c2ccccc2Cl)CC1(C)C |  |  |  |  | Activity (Rattus norvegicus [27]): Non-toxic
14 | CC(C)[C@H](C[C@H](O)[C@@H](N)CN1CC(=O)N(c2ccccc2Cl)CC1(C)C)C(=O)N[C@H]1CC[C@H](O)CC1.O=C(O)/C=C/C(=O)O | 4.3 | 0.8 | 1.4 | Non-toxic | AUC(0-t) at 24 h [10]: 75 ng·h/mL; Cmax [11]: 19 ng/mL
15 | CC[C@H](C[C@H](O)[C@@H](N)CN1CC(=O)N(c2ccccc2Cl)CC1(C)C)C(=O)Nc1ccc(C)cc1.O=C(O)/C=C/C(=O)O | 28 | 4.5 | 3.2 | Toxic | 
